Published values of several laboratories.
Compare with care: the assays were run in different laboratories.
F2: Prothrombin (F2, Homo sapiens, UniProt P00734)
CDK7 with cyclin H: Cyclin-dependent kinase 7, with cyclin H (CDK7, Homo sapiens, UniProt P50613)
PDE4D: 3',5'-cyclic-AMP phosphodiesterase 4D (PDE4D, Homo sapiens, UniProt Q08499)
PPP3CA: Protein phosphatase 3 catalytic subunit alpha (PPP3CA, Homo sapiens, UniProt Q08209)

SMILES	target	assay	conditions	inhibition
O=C(Nc1ccc2c(c1)B(O)OC2)c1cccc(OCc2ccc(Cl)cc2)c1	F2	enzyme activity, inhibitor	50 µM	13.7%
COc1cc(CNC(=O)CCCC/C=C/C(C)C)ccc1O	CDK7 with cyclin H	enzyme activity, inhibitor, ADP detection	10 µM	31.4%
CN(C)C(=O)COC(=O)Cc1ccc(OC(=O)c2ccc(NC(=N)N)cc2)cc1	F2	enzyme activity, inhibitor	50 µM	99.1%
CC(C)(C)[C@]1(O)CC2OC(=O)CC23C(=O)OC2OC(=O)[C@H](O)C231 (some centres unmarked)	CDK7 with cyclin H	enzyme activity, inhibitor, ADP detection	10 µM	2.1%
O=C(O)CC(O)(CC(=O)O)C(=O)O	PDE4D	enzyme activity, inhibitor, radiometric	50 µM	99.2%
COc1ccc(Cc2nccc3cc(OC)c(OC)cc23)cc1OC	CDK7 with cyclin H	enzyme activity, inhibitor, ADP detection	10 µM	-1.4%
O=C(Nc1cccnn1)N1CCN([C@@H]2CCOc3cc(C(F)(F)F)ccc32)CC1	Bombesin receptor subtype-3 (BRS3, Homo sapiens, UniProt P32247)	cell-free assay	20 µM	37%
CCN(CC)CCCC[C@H](NC(=O)[C@H](CC(C)C)NC(=O)[C@H](C)NC(=O)[C@H](Cc1ccccc1)NC(=O)c1ccc(C(C)(C)C)cc1)C(=O)N[C@@H](CO)C(=O)OC	Prostaglandin E2 receptor EP4 subtype (PTGER4, Homo sapiens, UniProt P35408)	ligand displacement, radioligand	10 µM	5%
O=c1c(O[C@@H]2O[C@H](CO)[C@@H](O)[C@H](O)[C@H]2O)c(-c2ccc(O)cc2)oc2cc(O)cc(O)c12	PDE4D	enzyme activity, inhibitor, radiometric	50 µM	20.2%
CCOC(=O)C1=C(C)NC(c2ccccc2)=C(C(=O)OCc2ccccc2)C1C#Cc1ccccc1 (centres unmarked)	Adenosine receptor A2a (Adora2a, Mus musculus, UniProt Q60613)	ligand displacement, radioligand	10 µM, cell membranes	0%
COc1c2ccoc2cc2oc(=O)ccc12	CDK7 with cyclin H	enzyme activity, inhibitor, ADP detection	10 µM	-13.6%
C#Cc1n[nH]c2c(-c3cn([C@@H](C)c4ccccn4)c(=O)[nH]c3=O)cc(F)cc12	Serine/threonine-protein kinase PAK 2 (PAK2, Homo sapiens, UniProt Q13177)	enzyme activity, inhibitor	0.1 µM	4.1%
CC[C@@]1(O)C(=O)OCc2c1cc1n(c2=O)Cc2cc3ccccc3nc2-1	CDK7 with cyclin H	enzyme activity, inhibitor, ADP detection	10 µM	20.7%
C[C@@H]1CCO[C@H]2Cn3cc(C(=O)NCc4ccc(F)cc4F)c(=O)c(O)c3C(=O)N12	Gag-Pol polyprotein, integrase (gag-pol, Human immunodeficiency virus type 1 group M subtype B, UniProt P04585)	enzyme activity, inhibitor	50 nM	> 50%
Cc1cc(O)c2c(c1)C(=O)c1cc(O)cc(O)c1C2=O	PDE4D	enzyme activity, inhibitor, radiometric	50 µM	45.4%
c1ccc(C(NCCNC(c2ccccc2)c2ccccc2)c2ccccc2)cc1	PPP3CA	enzyme activity, inhibitor	10 µM	32%
O=c1c(O)c(-c2ccc(O)c(O)c2)oc2cc(O)cc(O)c12	PDE4D	enzyme activity, inhibitor, radiometric	50 µM	100%
C=C[C@H]1CN2CC[C@H]1C[C@H]2[C@H](O)c1ccnc2ccccc12	CDK7 with cyclin H	enzyme activity, inhibitor, ADP detection	10 µM	-25.5%
C=C(C)[C@@H]1CC=C2C(=CC[C@]3(C)[C@@H]([C@@H](CCC=C(C)C)C(=O)O)[C@H](O)C[C@@]23C)[C@@]1(C)CCC(=O)O	PDE4D	enzyme activity, inhibitor, radiometric	5 µM	54.3%
CN1CCc2cc3c(cc2[C@H]1[C@@H]1OC(=O)c2c1ccc1c2OCO1)OCO3	CDK7 with cyclin H	enzyme activity, inhibitor, ADP detection	10 µM	22%
O=C(/C=C/c1ccc(O)cc1)c1ccc(O)cc1O	PDE4D	enzyme activity, inhibitor, radiometric	50 µM	52%
Cn1cc(-c2cc(F)cc(N3CCn4c(cc5c4CCCC5)C3=O)c2CO)cc(Nc2ccc(N3CCN(C4COC4)CC3)cn2)c1=O	Protein kinase C gamma type (PRKCG, Homo sapiens, UniProt P05129)	enzyme activity, inhibitor	0.1 µM	12%
O=C1C[C@@H](c2ccc(O[C@@H]3O[C@H](CO)[C@@H](O)[C@H](O)[C@H]3O)cc2)Oc2cc(O)ccc21	PDE4D	enzyme activity, inhibitor, radiometric	50 µM	14%
C[C@H](C(=O)N[C@H]1COc2ccccc2[C@@H]1S(C)(=O)=O)c1ccc(F)cc1	PPP3CA	enzyme activity, inhibitor	10 µM	8%
C=CCc1ccc(O)c(-c2cc(CC=C)ccc2O)c1	PDE4D	enzyme activity, inhibitor, radiometric	50 µM	42.7%
COc1cc(Nc2ncc(F)c(Nc3ccc4c(n3)NC(=O)C(C)(C)O4)n2)cc(OC)c1OC	Mitogen-activated protein kinase 7 (MAPK7, Homo sapiens, UniProt Q13164)	binding, competition with immobilised ligand	10 µM	19%
